Assay outcomes (PubChem BioAssay)
Shown are actives, neighbours in structure and some others; about 2.3% of the full set was active somewhere.
C2C12 statin: suppressors of simvastatin-induced myotoxicity in C2C12 myotubes; ATP luminescence, 48 h; scaled: DMSO 0, geranylgeraniol control 100; rescue of ATP level, % at 7.49 µM; 330,000 compounds, 0.78% hits; AID 602340;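 active = mean ATP rescue above about 67%, or every replicate alone reaching that limit, limit read from the data, passing the limit was not always enough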;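 also: myotubes were challenged with 10 µM simvastatin during compound exposure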
PDI turbidity: blocks human protein disulfide isomerase activity | inhibition, % at 10 µM | PDI insulin aggregation turbidity, A650, 90 min | 350,000 compounds, 0.052% hits;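 active = mean inhibition across replicates of 30% or more, whatever share of single replicates reach that level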
DENV2 CPE: DENV2-induced cell death inhibition | AID 651640 | 350,000 compounds, 1.7% hits | DENV2-infected cells, cytopathic effect rescue, plate reader | CPE inhibition, % at 9.99 µM; in the data active = CPE inhibition above about 20%, passing the limit was not always enough; tested in BHK-21 cells;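 also: 0% = median of neutral control wells and 100% = median of positive control wells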
ERp5 inh: blocks human ERp5 reductase activity on insulin; Q15084; ERp5 insulin aggregation, absorbance 650 nm, 90 min; inhibition, % at 9.99 µM; 350,000 compounds, 0.05% hits; AID 651711;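 active = mean replicate inhibition above about 25%, with every replicate also reaching it, limit read from the data, passing the limit was not always enough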
Target sequence (Q15084 whole entry, looked up): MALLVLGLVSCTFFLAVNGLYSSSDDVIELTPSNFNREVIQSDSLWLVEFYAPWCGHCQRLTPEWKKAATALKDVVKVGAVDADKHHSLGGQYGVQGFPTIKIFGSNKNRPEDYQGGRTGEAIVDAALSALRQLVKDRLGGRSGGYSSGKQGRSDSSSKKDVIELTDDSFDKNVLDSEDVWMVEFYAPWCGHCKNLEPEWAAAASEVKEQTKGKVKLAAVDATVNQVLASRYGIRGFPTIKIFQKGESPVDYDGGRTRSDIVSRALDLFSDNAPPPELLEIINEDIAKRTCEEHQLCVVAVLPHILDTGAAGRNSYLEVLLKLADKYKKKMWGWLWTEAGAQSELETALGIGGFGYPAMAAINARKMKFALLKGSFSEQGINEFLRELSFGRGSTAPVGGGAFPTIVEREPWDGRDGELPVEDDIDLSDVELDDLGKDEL
F508del corr: correctors of CFTR F508del function in bronchial epithelial cells; AID 720511; CFBE cells, YFP halide quenching; stimulated with forskolin plus potentiator P3; % fluorescence drop versus neutral controls; activity (quench increase), % at 7.58 µM; 350,000 compounds, 0.36% hits;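 active = mean added fluorescence quench of at least 8% versus neutral control, with both replicates also reaching 8%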;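 also: cells transiently co-express mutant CFTR-F508del with the halide-sensitive YFP; corrector assay measuring rescue of mutant channel to the surface after 24 h compound exposure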
Cneo AK release: Cryptococcus neoformans lysis via adenylate kinase release; 360,000 compounds, 0.2% hits; C. neoformans lysis, adenylate kinase release luminescence, 4 h; normalised: neutral wells 0, clomiphene wells 100; lysis activity, % at 15 µM;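 active = mean lysis activity across replicates of at least 80%, whatever share of replicates individually reach that level; inactive = mean lysis activity below 80%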
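Material – log-phase Cryptococcus neoformans yeast cells · Input – 5 × 10^6 yeast cells/mL · Medium – fresh YPD growth medium · Doses – single compound concentration per well · Timing – static 4 h at 37 °C with compound, 1 h detection · Detection – adenylate kinase release luminescence · Read-out – signal increase indicating cell lysis · Control set – Clomiphene as positive lysis control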
An asterisk follows results filed as active; ? = inconclusive; · = no result shown; ! = not active in a repeat.

SMILES	C2C12 statin	PDI turbidity	DENV2 CPE	ERp5 inh	F508del corr	Cneo AK release
C[C@H]1CN([C@@H](C)CO)C(=O)c2cc(NC(=O)CCCN(C)C)ccc2O[C@@H]1CN(C)C(=O)Nc1ccccc1	-14.3	·	-2.4	1.0	-3.5	1.0
C[C@@H]1CCCCO[C@H](CN(C)C(=O)Nc2ccc3c(c2)OCO3)[C@H](C)CN([C@@H](C)CO)C(=O)c2cc(NS(=O)(=O)c3cccs3)ccc2O1	36.3	·	-3.0	5.5	1.8	-0.8
COc1cccc(S(=O)(=O)N(C)C[C@H]2Oc3cc(C4=CCCCC4)ccc3S(=O)(=O)N([C@H](C)CO)C[C@@H]2C)c1	-25.8	·	3.8	-2.8	-3.3	-1.7
COc1cc2c(cc1OC)C(C)N(C(=O)Nc1cc(C)cc(C)c1)CC2 (stereo not given)	-26.1	0.7	-4.0	1.4	12.8*	0.5
COc1cc(S(=O)(=O)NCc2ccncc2)c(OC)cc1Br	·	-3.8	27.7*	1.8	-0.9	17.4
COc1ccc(NC(=O)N(C)C[C@H]2Oc3ccc(NC(=O)c4ccncc4)cc3CC(=O)N([C@H](C)CO)C[C@@H]2C)cc1	-26.4	·	-1.5	7.2	0.2	5.4
C[C@@H]1CN([C@@H](C)CO)C(=O)Cc2cc(NC(=O)c3ccncc3)ccc2O[C@H]1CN(C)C(=O)Nc1ccc2c(c1)OCO2	-8.7	·	4.7	-4.0	-3.9	4.5
CCC(=O)N1[C@H](CO)[C@H](c2ccc(-c3cccnc3)cc2)[C@@H]1CN(C)C(C)=O	-5.1	·	5.4	·	0.1	-0.2
COc1ccc(NC(=O)N(C)C[C@@H]2Oc3ccc(NC(=O)c4ccncc4)cc3CC(=O)N([C@H](C)CO)C[C@@H]2C)cc1	6.1	·	44.0*	-2.5	-5.1	-10.9
COC(=O)[C@@](C)(O)C1(C(=O)SC(C)(C)C)CC1	11.3	4.4	130.0*	-1.5	0.2	-1.4
CCCCC[C@@H]1C=C(C(=O)O)[C@H](c2ccc3c(c2)OCO3)N1S(=O)(=O)c1ccc(C)cc1	6.2	3.2	30.6*	6.1	-0.3	0.4
COc1ccccc1NC(=O)COc1ccc(CO)cc1Cl	75.2*	19.9	·	·	·	-6.3
O=C(c1ccc(F)cc1)N1CC(=O)N2[C@H](CO)[C@@H](c3ccc(C#CC4CC4)cc3)[C@H]2C1	·	·	-5.5	0.4	1.9	·
Cc1noc(C)c1NC(=O)N(C)C[C@@H]1Oc2ccc(NC(=O)C3CC3)cc2CC(=O)N([C@H](C)CO)C[C@@H]1C	8.4	·	12.4	-3.2	0.2	107.2*
Cc1ccccc1-c1ccc([C@H]2[C@@H](CO)N3CCCCN(S(=O)(=O)c4cn(C)cn4)C[C@@H]23)cc1	·	·	-8.6	2.8	0.3	-1.4
O=C(c1cccnc1)N1CC[C@@H]2[C@H](CO)Nc3ccc(C#Cc4cccnc4)cc3[C@@H]21	-34.1	·	-9.9	0.3	-1.9	3.1
C[C@@H]1CN([C@H](C)CO)C(=O)c2cccc(NC(=O)c3nc4ccccc4s3)c2O[C@@H]1CN(C)C(=O)Nc1cccc2ccccc12	80.6*	·	-6.2	-2.7	1.3	-1.4
C[C@H](O)C#Cc1ccc([C@@H]2[C@@H](CO)N3CCCCN(C(=O)Nc4ccccc4)C[C@@H]23)cc1	-20.3	·	1.2	3.2	0.0	-1.9
Cc1ccc(C(c2nnnn2C(C)(C)C)N2CCC(C)CC2)cc1 (stereo not given)	-7.6	-1.7	·	·	·	0.1
CSc1ccccc1NC(=O)c1cnc2n(c1=O)CCS2	-12.2	-1.6	?	-4.3	0.4	-2.0
CCCC(=O)Nc1ccc2c(c1)OC[C@@H](C)N(C(=O)c1ccncc1)C[C@H](C)[C@@H](OC)CN(C)C2=O	7.9	·	-0.6	-1.4	-3.6	0.8
COc1ccc(C(C)=O)cc1CSc1nnc(Nc2ccc(C)cc2)s1	·	5.3	47.4*	1.9	·	1.1
C/C(=N\NC(=O)c1ccccc1O)c1ccc(NC(=O)c2ccccc2)cc1	·	1.8	116.5*	2.0	1.7	-1.0
Cc1ccc(S(=O)(=O)N2CCOCC2)cc1NC(=O)CSc1n[nH]c(N)n1	·	1.6	0.5	-0.4	17.7*	·
C[C@@H]1CN([C@H](C)CO)C(=O)c2cccc(NS(=O)(=O)c3cn(C)cn3)c2O[C@H]1CN(C)Cc1ccccc1	33.1	·	6.9	1.4	-4.1	-3.3
C[C@@H]1CN([C@@H](C)CO)C(=O)c2cc(C#CCN(C)C)cnc2O[C@H]1CN(C)Cc1ccc(-c2ccccc2)cc1	-3.4	·	-2.6	0.1	9.2*!	-8.1
C[C@@H]1CN([C@H](C)CO)C(=O)c2cc(NC(=O)c3ccccc3)ccc2O[C@@H](C)CCCCO[C@H]1CN(C)C(=O)Nc1ccccc1	·	·	-4.1	1.3	-0.4	-1.9
CCCCCCN1CCN(C2CN(Cc3ccc(F)cc3)S(=O)(=O)C2)CC1 (stereo not given)	2.3	·	30.8*	2.0	1.7	0.6
